Assay results published in ChEMBL document CHEMBL1177893, “Evaluation of labdane derivatives as potential anti-inflammatory agents” (Eur J Med Chem, 2010).
The source made the active and inactive calls. No cut-off for these calls is given here.

How the values were obtained:
[1] = Cytotoxicity against LPS-stimulated mouse RAW264.7 cells assessed as cell viability at 1 uM after 24 hrs by MTT assay; format: cell-based; conditions: LPS-stimulated RAW264.7 cells, read-out: Activity
Summary of the method: (§1)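 RAW 264.7 cells plated at 10⁵ cells/well, pre-incubated 30 min with compound (1-25 µM), then LPS 250 ng/ml for 24 h. MTT added for 4 h at 37 °C; formazan dissolved in DMSO, absorbance read at 540 nm. Viability expressed relative to untreated controls. Triplicate wells, at least three independent experiments.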

RAW264.7 [2] = experiment: Antiinflammatory activity in mouse RAW264.7 cells assessed as inhibition of LPS-induced nitrite production treated 30 mins before LPS challenge measured after 24 hrs by Griess method; format: functional, cell-based
Summary of the method: (§2)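 RAW 264.7 cells pre-incubated 30 min with compound (1, 2, 5, 10, 25 µM; range tested up to 50 µM), then LPS 250 ng/ml for 24 h. Medium nitrite measured by Griess reaction (sulfanilamide/naphthylethylenediamine in phosphoric acid, 10 min room temperature), read spectrophotometrically. IC50 is the concentration giving 50% inhibition of NO release. Three independent experiments in triplicate.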

RAW264.7 [3] = experiment: Antiinflammatory activity in mouse RAW264.7 cells assessed as inhibition of LPS-induced PGE2 production treated 30 mins before LPS challenge measured after 24 hrs by ELISA; format: functional, cell-based
Summary of the method: (§3)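 RAW 264.7 macrophages pretreated 30 min with compound, then stimulated with LPS 250 ng/ml for 24 h. PGE2 in culture medium quantified in duplicate by EIA kit. IC50 is the concentration giving 50% inhibition of PGE2 release. Three independent experiments in triplicate.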

RAW264.7 [4] = experiment: Cytotoxicity against LPS-stimulated mouse RAW264.7 cells assessed as cell viability at 25 uM after 24 hrs by MTT assay; format: cell-based; conditions: raw264.7, 24 h; summary of the method: as §1
RAW264.7 [5] = experiment: Cytotoxicity against LPS-stimulated mouse RAW264.7 cells assessed as cell viability at 10 uM after 24 hrs by MTT assay; format: cell-based; conditions: raw264.7, 24 h; summary of the method: as §1
RAW264.7 [6] = experiment: Antiinflammatory activity in mouse RAW264.7 cells assessed as inhibition of LPS-induced nitrite production at 25 uM treated 30 mins before LPS challenge measured after 24 hrs by Griess method; format: functional, cell-based; summary of the method: as §2
Mus musculus [7] = experiment: Antiinflammatory activity in Swiss mouse assessed as reduction of 12-O-tetradecanoylphorbol acetate-induced ear swelling at 0.25 to 1 mg/ear administered topically measured after 4 hrs; format: functional, organism-based
Summary of the method: (§4)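 TPA ([…]) applied to inner and outer surfaces of right ear of Swiss mice (20-25 g); test agent applied topically in acetone 30 min before TPA. Mice killed after 4 h; equal ear punches weighed, edema as right-over-left weight increase. MPO measured in saline homogenate supernatants (10,000g, 15 min, 4 °C) with tetramethylbenzidine substrate, pH 5.4 phosphate. Three independent experiments in triplicate.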

Mus musculus [8] = experiment: Antiinflammatory activity in Swiss mouse ear homogenates assessed as reduction of 12-O-tetradecanoylphorbol acetate-induced myeloperoxidase activity at 0.25 to 1 mg/ear administered topically measured after 4 hrs; format: functional, organism-based; summary of the method: as §4
RAW264.7 [9] = experiment: Antiinflammatory activity in mouse RAW264.7 cells assessed as inhibition of LPS-induced PGE2 production at 25 uM treated 30 mins before LPS challenge measured after 24 hrs by ELISA; format: functional, cell-based; summary of the method: as §3
RAW264.7 [10] = experiment: Antiinflammatory activity in mouse RAW264.7 cells assessed as inhibition of LPS-induced nitrite production at 50 uM treated 30 mins before LPS challenge measured after 24 hrs by Griess method; format: functional, cell-based; summary of the method: as §2

Compound	viability at 24 h, 1 µM [1] [%]	IC50 (RAW264.7 [2]) [µM]	IC50 (RAW264.7 [3]) [µM]	Activity (RAW264.7 [4])	inhibition (RAW264.7 [2])	inhibition (RAW264.7 [3])	Activity (RAW264.7 [5])	inhibition (RAW264.7 [6])	Activity (Mus musculus [7])	Activity (Mus musculus [8])	inhibition (RAW264.7 [9])	inhibition (RAW264.7 [10])
C[C@H](CC=O)CC[C@@H]1[C@@]2(C)CCCC(C)(C)[C@@H]2CC[C@@]1(C)O	80	> 50	> 50	–	–	–	–	–	–	–	–	–
C[C@H](CCOC(=O)c1ccc(Br)cc1)CC[C@@H]1[C@@]2(C)CCCC(C)(C)[C@@H]2CC[C@@]1(C)O	80	> 50	> 50	–	–	–	–	–	–	–	–	–
CC1=C(CC[C@H](C)CCO)[C@@]2(C)CCCC(C)(C)[C@@H]2CC1	75	15	20	Toxic	Dose-dependent effect	Dose-dependent effect	–	–	–	–	–	–
COC(=O)C[C@@H](C)CC[C@@H]1[C@@]2(C)CCCC(C)(C)[C@@H]2CC[C@@]1(C)O [LABDANIC ACID METHYL ESTER]	95	5	10	–	Dose-dependent effect	Dose-dependent effect	Non-toxic	Active	Active	Active	Active	–
C[C@@H](CC[C@@H]1[C@@]2(C)CCCC(C)(C)[C@@H]2CC[C@@]1(C)O)CC(=O)O [LABDANIC ACID]	80	> 50	> 50	–	–	–	–	–	–	–	–	–
CC(=N)NCc1cccc(CN)c1	–	–	–	–	–	–	–	–	–	–	–	Active
CCCCCCCCCCCC(=O)OCC[C@@H](C)CC[C@@H]1[C@@]2(C)CCCC(C)(C)[C@@H]2CC[C@@]1(C)O	80	> 50	> 50	–	–	–	–	–	–	–	–	–
CC(=O)OCC[C@@H](C)CC[C@@H]1[C@@]2(C)CCCC(C)(C)[C@@H]2CC[C@@]1(C)O	90	15	25	–	Dose-dependent effect	Dose-dependent effect	Non-toxic	–	–	–	–	–
C[C@H](CCO)CC[C@@H]1[C@@]2(C)CCCC(C)(C)[C@@H]2CC[C@@]1(C)O [LABDANEDIOL]	40	15	25	–	Dose-dependent effect	Dose-dependent effect	Toxic	–	–	–	–	–
C[C@H](CCO)CC[C@@]1(C)C2=C(CC[C@@H]1C)C(C)(C)CCC2	75	10	25	Toxic	Dose-dependent effect	Dose-dependent effect	–	–	–	–	–	–
